# APJ ag: activates the human apelin receptor APJ; P35414; CHO-K1 APJ PathHunter beta-arrestin, luminescence; 0% DMSO wells, 100% apelin; activation, % at 20 µM; actives 0.11% (n = 330,000);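 active = activation more than six SD over the plate average, tested at 20 µM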;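 note: 0% = DMSO alone and 100% = apelin-13 at 10 nM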
#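 Test system – PathHunter CHO-K1 APJ (AGTRL-1) beta-arrestin reporter cells · Input – 1000 cells/well · Compound – single test compound dose, 20 µM final, 1% DMSO · Times – compound stimulation 90 min at 25 °C, detection 60 min · Technique – beta-gal luminescence · Read-out basis – APJ–arrestin association signal · Control set – negative DMSO alone, positive Apelin-13 at 10 nM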
# EBI2 antag: EBI2 (human) antagonism. P32249. EBI2 beta-arrestin recruitment, luminescence, 7a,25-OHC stimulated. inhibition, % at 5 µM. actives 0.81% (n = 360,000); in the data active = inhibition above about 38%;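 note: enzyme fragment complementation signal reports receptor beta-arrestin coupling in cells; 0% = agonist plus DMSO wells and 100% = wells without agonist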
# CCR6 antag: blocks CCL20-driven beta-arrestin recruitment at human CCR6 | inhibition, % at 20 µM | AID 493098 | CHO-K1 CCR6 PathHunter beta-arrestin, luminescence, CCL20-stimulated | actives 0.49% (n = 340,000) | P51684;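 active = compounds whose inhibition of the agonist-driven luminescence signal at 20 µM reaches about 50%, limit read from the data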;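 note: cells stimulated with CCL20 at 14 nM final; plate controls were DMSO with CCL20 for no effect and DMSO without agonist for full effect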
# Target sequence (P51684 whole entry, looked up): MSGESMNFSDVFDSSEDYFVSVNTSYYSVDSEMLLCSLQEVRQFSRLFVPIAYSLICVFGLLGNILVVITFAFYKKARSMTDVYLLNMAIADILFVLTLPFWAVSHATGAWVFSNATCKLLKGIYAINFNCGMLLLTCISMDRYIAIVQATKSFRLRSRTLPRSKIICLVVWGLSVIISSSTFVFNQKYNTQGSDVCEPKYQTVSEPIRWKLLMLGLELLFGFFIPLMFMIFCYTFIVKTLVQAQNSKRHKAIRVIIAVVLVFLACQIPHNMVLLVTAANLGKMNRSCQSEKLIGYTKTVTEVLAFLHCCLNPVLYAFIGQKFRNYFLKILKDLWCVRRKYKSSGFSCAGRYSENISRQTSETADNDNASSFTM
# m5-HT2A agonist: mouse HTR2A agonism via beta-arrestin recruitment; P35363; CHO-K1 mHTR2A beta-arrestin complementation, luminescence; percent of 30 µM serotonin response; activation, % at 7.6 µM; actives 0.66% (n = 360,000); AID 624169;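 active = activation above a run cutoff, the mean activation of all tested compounds plus 3 SD, cut at about 14% in these data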;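 note: 0% = plate median of compound wells and 100% = 30 µM serotonin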
# APJ antag: APJ receptor antagonism; CHO-K1 APJ beta-arrestin complementation, luminescence; inhibition, % at 20 µM; P35414; actives 0.32% (n = 330,000);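 active = inhibition above about 40% at 20 µM, limit read from the data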;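 note: cells challenged with 10 nM apelin-13 agonist together with compound; plate controls were apelin-13 plus DMSO wells for no effect and DMSO wells lacking apelin-13 for full effect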
# CXCR6 block: blocks human CXCR6 beta-arrestin recruitment. O00574. CHO-K1 PathHunter CXCR6 beta-arrestin, luminescence. inhibition, % at 20 µM. actives 0.36% (n = 360,000). AID 602244; in the data active = inhibition above about 34%, passing the limit was not always enough;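 note: antagonist mode with CXCL16 agonist at 10 nM final; 0% = 10 nM CXCL16 with DMSO and 100% = unstimulated wells without agonist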
# MOR ag counter: counter-screen for mouse HTR2A agonists: human mu opioid receptor agonists. U2OS OPRM1 beta-arrestin PathHunter, luminescence; DMSO 0%, DAMGO 9.3 µM 100%. shares compounds with m5-HT2A agonist. activation, % at 9.3 µM. actives 5.3% (n = 2,300). AID 624380;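 active = mean activation above the mean of DMSO-only wells plus 3 SD, cut at about 0.5% in these data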
# m5-HT2A ag conf: mouse HTR2A agonism confirmed | shares compounds with m5-HT2A agonist | CHO-K1 PathHunter beta-arrestin recruitment, luminescence; DMSO 0%, 30 µM serotonin 100% | activation, % at 7.6 µM | actives 19% (n = 2,300) | AID 624381;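 active = mean activation across triplicates above the hit threshold derived in the original primary screen, cut at about 15% in these data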
# Active calls of the source: *; / = no result given. The list is not random: actives were taken first. Their share in the collection is about 2.2%.
SMILES,APJ ag,EBI2 antag,CCR6 antag,m5-HT2A agonist,APJ antag,CXCR6 block,MOR ag counter,m5-HT2A ag conf
COc1ccc(C(O)c2nc(-c3cccc(O)c3)cs2)cc1 (stereo not given),/,2,/,17*,/,-2,-1,-1
CCCCc1ccc(NC(=O)CSc2nc(=O)n(CCN(C)C)c3c2CCC3)cc1,-3,3,13,-4,10,12,/,/
O=C(N/N=C/c1ccc(O)cc1)c1cccc(C(F)(F)F)c1,1,-9,8,-3,2,-9,/,/
Cc1cc(S(=O)(=O)c2ccc([N+](=O)[O-])cn2)ccc1Br,19,13,-6,-2,-35,16,/,/
CCOc1ccc(CCNC(=O)/C=C/c2ccco2)cc1OCC,-6,3,6,19*,10,-5,0,-4
CCc1ccc(OCC(=O)Nc2ccncc2)cc1,0,-6,7,2,10,7,/,/
COc1cc(C=C2C(=O)c3ccccc3C2=O)cc(OC)c1OC,-2,-10,7,-4,17,20,/,/
CC(=O)C[C@H]1SC[C@@H](C(C)C)N1S(=O)(=O)c1ccc(C)cc1,/,-5,/,2,/,/,/,/
COc1ccc(NC(=O)CS(=O)CC(=O)N2CCN(C3CCCC3)CC2)cc1 (stereo not given),3,-3,10,5,5,4,/,/
CC(C)NC(=O)N[C@H]1CC[C@H](CC(=O)NCc2ccc(Oc3ccccc3)cc2)O[C@@H]1CO,/,-10,/,15*,/,/,-1,-4
FC(F)(F)c1cccc(CN2CCN(c3ncccn3)CC2)c1,-1,4,14,20*,7,7,-1,66*
COC(=O)[C@]1(C)N[C@H](CN(C)C(=O)Nc2ccc(Cl)cc2)[C@@H]2C(=O)N(Cc3ccccc3)C(=O)[C@@H]21,-1,-1,5,18*,0,1,-1,2
Cc1ccncc1CNC(=O)c1ccccc1,/,2,7,16*,/,-4,0,0
COc1ccc(N(CC(=O)NC2CC3CCC2C3)S(=O)(=O)c2ccc(C)cc2)cc1Cl (stereo not given),/,13,/,-1,/,4,/,/
COc1ccccc1C(=O)NCC(=O)OC(C)C(=O)N(C)C1CCCCC1 (stereo not given),-1,-3,2,3,21,6,/,/
CN1C(=O)CC(N2CCN(c3ccc(Cl)c(Cl)c3)CC2)C1=O (stereo not given),-3,-5,8,16*,-1,-8,0,5
CCn1c(NC)cc(=O)n(C)c1=O,3,0,2,-2,-5,-4,/,/
Cc1ccccc1OCc1nc2ccccc2c(=O)n1/N=C/c1c[nH]c2ccccc12,-3,11,-9,5,0,-10,/,/
Cc1cccc(N2C(=O)CS/C2=N\NC(=O)c2ccc(Br)cc2)c1C,4,-5,-18,15*,4,2,-1,-1
O=C(Nc1ccccc1)C(O)C(O)C(=O)Nc1ccccc1 (stereo not given),-3,-13,-8,24*,8,0,-1,-3
COc1ccccc1CN1CCNC(=O)C1CC(=O)N(C)C1CCOCC1 (stereo not given),/,-9,/,-4,/,-5,/,/
CN1C(=O)NC(c2ccc(O)cc2)C2=C1CN(c1ccc(O)cc1)C2=O (stereo not given),-2,4,12,20*,5,-1,-1,-4
N#Cc1sc2nc3c(c(-c4ccco4)c2c1N)CCCC3,5,15,4,19*,16,-5,0,2
COc1ccccc1NS(=O)(=O)c1ccc(Cl)c(NC(=O)c2sc3cc(Cl)ccc3c2Cl)c1,0,0,-2,-2,-20,-2,/,/
CC(C)(C)OC(=O)NCCCC[C@H](NC(=O)c1[nH]cnc1C(=O)Nc1ccc(CNC(=O)OC(C)(C)C)cc1)C(=O)OC(C)(C)C,11,/,12,/,-11,/,/,/
